The results in this text go back to ChEMBL document CHEMBL1255494, “In vivo comparison of the pharmacodynamic targets for echinocandin drugs against Candida species” (Antimicrob Agents Chemother, 2010).

SMILES strings stand for the structures. Values after ≈ are worked out from the molar mass of the structure shown. *1 amine or outer side, *2 acyl side, *3 side chain or, on linkers, in order; H or OH if unused. Where a SMILES comes first, the peptide text is derived from it. Bridges are numbered along the chain shown (N, C = ends). [ ]: non-standard residue; d: D form. The star is where a group is joined. hTyr(3S-OH,4S-OH,3'-OSO3H) = N[C@H](C(=O)O)[C@H](O)[C@@H](O)c1ccc(O)c(OS(=O)(=O)O)c1; pTerphenylCO(4''-OnC5H11) = CCCCCOc1ccc(-c2ccc(-c3ccc(C(=O)*)cc3)cc2)cc1; Orn(4R-OH,5R-OH) = O=C([C@H](C[C@@H](O)[C@@H](O)N[*:3])N[*:1])[*:2]; hTyr(3S-OH,4S-OH) = N[C@H](C(=O)O)[C@H](O)[C@@H](O)c1ccc(O)cc1; Pro(3S-OH,4S-Me) = C[C@H]1CN[C@H](C(=O)O)[C@H]1O; X1 = CCCCCOc1ccc(-c2cc(-c3ccc(C(=O)*)cc3)no2)cc1; Gln(3R-OH) = NC(=O)C[C@@H](O)[C@H](N)C(=O)O; Hyp = O=C(O)[C@@H]1C[C@@H](O)CN1

Data set [1] relates to Mus musculus. In words: Protein binding in Candida albicans infected neutropenic ICR Swiss mouse at 80 mg/kg, ip. In kind it is ADME, organism-based. Details: dose 80 mg/kg, route intraperitoneal. The conditions noted are these: in vivo.
The nature of data set [2]: Ratio of AUC (0 to 24 hrs) in Candida albicans infected neutropenic ICR Swiss mouse to MIC for Candida albicans at static dose after 24 hrs. In kind it is functional. The method in brief:
(§1)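 Neutropenic mice were infected iv and treated 2 h later. Four to six ip dose levels (0.078–160 mg/kg) were given every 24 h for 4 days, 3 mice per regimen. Kidney CFU were counted at 96 h. A sigmoid dose-effect model gave the static and 1-log-kill doses relative to burden at therapy start.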

Data set [3] is described as follows: Ratio of AUC (0 to 24 hrs) in Candida parapsilosis infected neutropenic ICR Swiss mouse to MIC for Candida parapsilosis at static dose after 24 hrs. In kind it is functional. The method in brief:
as §1

Data set [4] in a line: Ratio of AUC (0 to 24 hrs) in Candida parapsilosis infected neutropenic ICR Swiss mouse to MIC for Candida parapsilosis at 1 log kill dose after 24 hrs. It is filed as functional. An outline of the steps:
as §1

Data set [5] is described as follows: Ratio of fAUC (0 to 24 hrs) in Candida glabrata infected neutropenic ICR Swiss mouse to MIC for Candida glabrata at 1 log kill dose after 24 hrs. It is filed as functional.
In data set [6] the test system is Candida albicans. In words: Fungistatic activity against Candida albicans infected in neutropenic ICR Swiss mouse after 24 hrs. It is filed as functional. An outline of the steps:
(§2)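 Female ICR Swiss mice, neutropenic via cyclophosphamide s.c. (150 mg/kg day −4, 100 mg/kg day −1 and day +2), infected by tail-vein injection of clinical isolates 2 h before therapy. Intraperitoneal dosing every 24 h for 4 days, 4–6 dose levels from 0.078 to 160 mg/kg, 3 mice per regimen. Kidney CFU counted at 96 h. Sigmoid dose-effect fit gives static dose and 1 log kill dose relative to burden at start of therapy.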

For data set [7], the system named is Nakaseomyces glabratus. In words: Antifungal activity against Candida glabrata infected in neutropenic ICR Swiss mouse assessed log reduction in bacterial count […]. It is filed as functional. The method in brief: as §2
Data set [8] has as its system Candida parapsilosis. Nature of the data set: Antifungal activity against Candida parapsilosis infected in ICR Swiss mouse assessed log reduction in bacterial count […]. In kind it is functional. The method in brief:
as §2

Data set [9] relates to Candida parapsilosis. In words: Antifungal activity against Candida parapsilosis infected in ICR Swiss mouse. It is filed as functional. The conditions noted are these: for ED50: Lodderomyces parapsilosis. An outline of the steps: as §2
The subject of data set [10] is Candida albicans. Nature of the data set: Antifungal activity against Candida albicans 98-17 after 24 hrs. The conditions noted are these: 98-17, 24 h. In kind it is functional. An outline of the steps:
(§3)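 MICs by CLSI M27-A3 broth dilution in RPMI 1640, inoculum 0.5 × 10³ to 2.5 × 10³ cells/ml, 35°C. Read visually at 24 h as the lowest concentration giving ≥50% growth reduction versus control. Run on three occasions in duplicate and reported as the mean. C. krusei ATCC 6258 and C. parapsilosis ATCC 22019 served as QC strains.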

Data set [11] concerns Candida albicans. Nature of the data set: Antifungal activity against Candida albicans K1 after 24 hrs. It is filed as functional. The note with it: K1, 24 h. The method in brief:
(§4)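 Broth microdilution per CLSI M27-A3 in RPMI 1640; inoculum 0.5 × 10³ to 2.5 × 10³ cells/ml, 35°C. […] Three separate occasions in duplicate, mean reported; C. krusei ATCC 6258 and C. parapsilosis ATCC 22019 as daily QC.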

Data set [12] deals with Nakaseomyces glabratus. Nature of the data set: Antifungal activity against Candida glabrata 33616 after 24 hrs. It is filed as functional. The note with it: Nakaseomyces glabratus, 33616, 24 h. An outline of the steps:
as §3

For data set [13], the system named is Nakaseomyces glabratus. Nature of the data set: Antifungal activity against Candida glabrata 35315 after 24 hrs. It is filed as functional. The note with it: Nakaseomyces glabratus, 35315, 24 h. The method in brief:
as §3

The subject of data set [14] is Nakaseomyces glabratus. In words: Antifungal activity against Candida glabrata 5376 after 24 hrs. In kind it is functional. The conditions noted are these: Nakaseomyces glabratus, 5376, 24 h. An outline of the steps: as §4
For data set [15], the system named is Nakaseomyces glabratus. Nature of the data set: Antifungal activity against Candida glabrata 34341 after 24 hrs. In kind it is functional. The note with it: Nakaseomyces glabratus, 34341, 24 h. An outline of the steps: as §3
The subject of a further data set is Candida metapsilosis. Nature of the data set: Antifungal activity against Candida metapsilosis 20463.02 after 24 hrs. The conditions noted are these: Lodderomyces metapsilosis, 20463.02, 24 h. In kind it is functional. The method in brief:
as §3

In data set [16] the test system is Candida parapsilosis. In words: Antifungal activity against Candida parapsilosis 20477.048 after 24 hrs. It is filed as functional. The note with it: Lodderomyces parapsilosis, 20477.048, 24 h. The method in brief: as §3
Data set [17] relates to Candida albicans. Nature of the data set: Antifungal activity against Candida albicans 98-234 after 24 hrs. In kind it is functional. The note with it: 98-234, 24 h. The method in brief: as §3
Data set [18] deals with Mus musculus. Nature of the data set: Cmax in Candida albicans infected neutropenic ICR Swiss mouse at 80 mg/kg, ip. It is filed as ADME, organism-based. Also noted: dose 80 mg/kg, route intraperitoneal. The conditions noted are these: in vivo. An outline of the steps: (§5)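 Neutropenic female ICR Swiss mice (cyclophosphamide sc at 150 mg/kg on day −4, 100 mg/kg on day −1 and day +2) infected iv via tail vein with Candida; single ip doses of 5, 20 or 80 mg/kg. Serum drawn from 3 mice per time point at eight time points and assayed by microbiologic assay (C. albicans K1) or […]. Noncompartmental analysis; AUC by trapezoidal rule.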

The subject of data set [19] is Mus musculus. In words: Cmax in Candida albicans infected neutropenic ICR Swiss mouse at 20 mg/kg, ip. It is filed as ADME, organism-based. Details: dose 20 mg/kg, route intraperitoneal. The note with it: in vivo. An outline of the steps:
as §5

Data set [20] deals with Mus musculus. In words: Cmax in Candida albicans infected neutropenic ICR Swiss mouse at 5 mg/kg, ip. In kind it is ADME, organism-based. Also noted: dose 5 mg/kg, route intraperitoneal. The note with it: in vivo. An outline of the steps:
as §5

In the case of `CCCCCOc1ccc(-c2cc(-c3ccc(C(=O)N[C@H]4C[C@@H](O)[C@@H](O)NC(=O)[C@@H]5[C@@H](O)[C@@H](C)CN5C(=O)[C@H]([C@H](O)CC(N)=O)NC(=O)[C@H]([C@H](O)[C@@H](O)c5ccc(O)c(OS(=O)(=O)O)c5)NC(=O)[C@@H]5C[C@@H](O)CN5C(=O)[C@H]([C@@H](C)O)NC4=O)cc3)no2)cc1` [MICAFUNGIN] (X1-[Orn(4R-OH,5R-OH)]T[Hyp][hTyr(3S-OH,4S-OH,3'-OSO3H)][Gln(3R-OH)][Pro(3S-OH,4S-Me)]; lactam 1-C), the Activity with Mus musculus [1] came out at 99.75%; with Candida albicans [6] it was 2.79 mg/kg; in the data set with Nakaseomyces glabratus [7] it was 5.88 mg/kg; in the data set on Candida parapsilosis [8], 55.8 mg/kg. The Ratio in data set [2] worked out at 5299; in data set [3], 1981; in data set [4], 3090; in data set [5] it was 9.45. Moreover, the Emax in the data set with Candida parapsilosis [9] was 4.8 log10 CFU/kidneys. The compound also showed an ED50 in the data set with Candida parapsilosis [9] of 2.6 mg/kg. Moreover, the MIC in the data set on Candida albicans [10] was 0.03 µg/mL (≈ 0.0236 µM); against Candida albicans [11] it was 0.016 µg/mL (≈ 0.0126 µM); with Nakaseomyces glabratus [12] it was 0.25 µg/mL (≈ 0.197 µM); against Nakaseomyces glabratus [13], 0.06 µg/mL (≈ 0.0472 µM); in the data set on Nakaseomyces glabratus [14] it was 0.008 µg/mL (≈ 0.0063 µM); in the data set with Nakaseomyces glabratus [15] it was 0.06 µg/mL (≈ 0.0472 µM). The MIC was 0.12 µg/mL (≈ 0.0945 µM) against Candida metapsilosis and 0.5 µg/mL (≈ 0.394 µM) against Candida parapsilosis [16].

Consider `CCCCCOc1ccc(-c2ccc(-c3ccc(C(=O)N[C@H]4C[C@@H](O)[C@@H](O)NC(=O)[C@@H]5[C@@H](O)[C@@H](C)CN5C(=O)[C@H]([C@@H](C)O)NC(=O)[C@H]([C@H](O)[C@@H](O)c5ccc(O)cc5)NC(=O)[C@@H]5C[C@@H](O)CN5C(=O)[C@H]([C@@H](C)O)NC4=O)cc3)cc2)cc1` [ANIDULAFUNGIN] ({pTerphenylCO(4''-OnC5H11)}-[Orn(4R-OH,5R-OH)]T[Hyp][hTyr(3S-OH,4S-OH)]T[Pro(3S-OH,4S-Me)]; lactam 1-C), for which the Activity with Mus musculus [1] is 99%; in the data set with Candida albicans [6], 2.32 mg/kg; in the data set on Nakaseomyces glabratus [7] it was 39 mg/kg; in the data set on Candida parapsilosis [8], 47 mg/kg. Also, the Ratio in data set [2] was found to be 2782; in data set [3], 1154; in [4], 2244; in data set [5], 32. In the data set on Candida parapsilosis [9], this compound gave an Emax of 5.8 log10 CFU/kidneys. The ED50 in the data set with Candida parapsilosis [9] is 7.2 mg/kg. The MIC is 0.03 µg/mL (≈ 0.0263 µM) against Candida albicans [10]; 0.015 µg/mL (≈ 0.0132 µM) against Candida albicans [17]; 0.015 µg/mL (≈ 0.0132 µM) against Candida albicans [11]; 1 µg/mL (≈ 0.877 µM) against Nakaseomyces glabratus [12]; 0.25 µg/mL (≈ 0.219 µM) against Nakaseomyces glabratus [13]; 0.03 µg/mL (≈ 0.0263 µM) against Nakaseomyces glabratus [14]. Also, the MIC in the data set with Nakaseomyces glabratus [15] was 0.12 µg/mL (≈ 0.105 µM); with Candida metapsilosis it was 0.25 µg/mL (≈ 0.219 µM); against Candida parapsilosis [16] it was 2 µg/mL (≈ 1.75 µM). The figures for the Cmax with Mus musculus [18], in the data set on Mus musculus [19] and in the data set on Mus musculus [20] were 60000 ng/mL, 24000 ng/mL and 4300 ng/mL, respectively.
